Data set [1] deals with PbIMPDH-B Phe411 substituted with Tyr (Penicillium brevicompactum, UniProt F1DBB2, F415Y). The data set can be described thus: MPA inhibition of PbIMPDH-B variant 411*. It counts as biochemical.
For a further data set, the system named is Imd2. As to conditions: Imd2 from Saccharomyces cerevisiae; cited from earlier work.
In data set [2] the target is PbIMPDH-B (IMPDH-B from P. brevicompactum) (Penicillium brevicompactum, UniProt F1DBB2). The data set can be described thus: biochemical.
Chain of PbIMPDH-B (IMPDH-B from P. brevicompactum) (F1DBB2 whole entry): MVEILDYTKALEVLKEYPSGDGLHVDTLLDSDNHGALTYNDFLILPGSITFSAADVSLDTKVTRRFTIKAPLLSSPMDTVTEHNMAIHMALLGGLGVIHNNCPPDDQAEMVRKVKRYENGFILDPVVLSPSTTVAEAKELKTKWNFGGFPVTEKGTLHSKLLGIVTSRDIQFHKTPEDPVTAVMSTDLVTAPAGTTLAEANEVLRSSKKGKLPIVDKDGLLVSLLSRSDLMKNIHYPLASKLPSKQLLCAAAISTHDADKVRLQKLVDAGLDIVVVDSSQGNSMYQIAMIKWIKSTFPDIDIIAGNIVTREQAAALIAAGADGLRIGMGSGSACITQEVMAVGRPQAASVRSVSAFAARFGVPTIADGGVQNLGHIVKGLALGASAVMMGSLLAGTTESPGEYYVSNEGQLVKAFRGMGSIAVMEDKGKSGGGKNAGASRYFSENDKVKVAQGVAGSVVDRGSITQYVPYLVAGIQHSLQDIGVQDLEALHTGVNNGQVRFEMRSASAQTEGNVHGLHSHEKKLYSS
Data set [3] concerns the target PcIMPDH-B (IMPDH-B from P. chrysogenum) (Penicillium chrysogenum, UniProt B6H451). The experiment in a line: biochemical.
Data set [4] concerns the target PbIMPDH-A (IMPDH-A from Penicillium brevicompactum) (Penicillium brevicompactum, UniProt A0A9W9QLZ9). The experiment in a line: IMPDH enzyme assay. It is filed as biochemical.
Data set [5] relates to AnImdA, PcIMPDH-A and PcIMPDH-B. The experiment in a line: MPA inhibition of the MPA-sensitive fungal IMPDHs. It is filed as biochemical. The settings on record: range over AnImdA.
Data set [6] addresses AnImdA (IMPDH from Aspergillus nidulans) (Aspergillus nidulans, UniProt C8V6R6). The data set can be described thus: biochemical.
In another data set the test system is P. chrysogenum. The data set can be described thus: Spot assay to determine sensitivity towards MPA. It is filed as cell-based, Penicillium chrysogenum. As to conditions: CYA plates with 200 μg/ml MPA (method) / 6.2 μM MPA (legend of Figure 2A), 25°C. The method, boiled down:
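Strain IBT5857 spores harvested into sterile water. 10-fold serial dilutions spotted onto CYA with or without MPA, most concentrated spot ~10⁶ spores. MPA stock was 25 mg/ml in methanol, and every plate held 0.8% (v/v) methanol. Stock and plates were made just before spotting to avoid MPA degradation. Grown at 25°C; growth of dilution series scored.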

In data set [7] the target is PcIMPDH-A (IMPDH-A from Penicillium chrysogenum) (Penicillium chrysogenum, UniProt B6HC24). The experiment in a line: biochemical.
For data set [8], the system named is E. coli ΔguaB expressing PbIMPDH-B. The experiment in a line: Bacterial complementation assay with MPA. It counts as cell-based. As to conditions: 100 μM MPA, no guanosine. The method, boiled down:
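E. coli BL21(DE3) ΔguaB host (no endogenous IMPDH) carrying N-terminal His6-tagged fungal IMPDH on a pET28-derived vector. Overnight LB cultures with 25 μg/ml kanamycin; 1:20 serial dilutions spotted on M9 minimal medium with 0.5% casamino acids, 100 μg/ml L-tryptophan, 0.1% thiamin, kanamycin, 66 μM IPTG, ± 100 μM MPA; guanosine plates get 50 μg/ml. Incubated overnight at 37°C, then at room temperature; growth scored.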

For data set [9], the target named is AnImdA Tyr411 substituted with Phe (Aspergillus nidulans, UniProt C8V6R6, Y186F). The data set can be described thus: MPA inhibition of AnImdA variant 411*. It is filed as biochemical.
A further data set concerns Imd3. As to conditions: Imd3 from Saccharomyces cerevisiae; cited from earlier work.
For data set [10], the target named is PbIMPDH-A Tyr411 substituted with Phe (Penicillium brevicompactum, UniProt A0A9W9QLZ9, Y425F). The experiment in a line: MPA inhibition of PbIMPDH-A variant 411*. It counts as biochemical. As to conditions: read-out: IC50, 411*, PbIMPDH-A Tyr411 to Phe.
The conditions of data set [11]: cited from earlier work.
In data set [12] the test system is NC(=O)c1ccc[n+]([C@@H]2O[C@H](COP(=O)([O-])OP(=O)(O)OC[C@H]3O[C@@H](n4cnc5c(N)ncnc54)[C@H](O)[C@@H]3O)[C@@H](O)[C@H]2O)c1. The data set can be described thus: cells, lysate or membranes named. The settings on record: pH 8.0.

Chain of PbIMPDH-B Phe411 substituted with Tyr (F1DBB2 whole entry F415Y): as the sequence (F1DBB2 whole entry) above, with F415Y counted along it

On to `COc1c(C)c2c(c(O)c1C/C=C(\C)CCC(=O)O)C(=O)OC2` [MPA, mycophenolic acid], for which the IC50 in data set [1] is 25 ± 2 µM; with Imd2, 70 µM; in data set [2], 27 ± 9 µM; in data set [3], 0.06 ± 0.01 µM; in [4] (read-out: IC50 (MPA), WT PbIMPDH-A, saturating IMP, half-saturating NAD^+, 25°C), 0.43 ± 0.03 µM; in data set [5], 0.026 to 0.06 µM. The IC50 was 0.026 ± 0.002 µM in data set [6]; 0.036 ± 0.004 µM in data set [7]; 0.026 ± 0.002 µM in data set [9]; 0.5 µM with Imd3; 0.16 ± 0.02 µM in data set [10]. For the same compound, the “fold more resistant to MPA” value in data set [4] (PbIMPDH-A versus IMPDHs from the other filamentous fungi) was 10 fold. Moreover, the “sensitivity towards MPA (growth of spore dilutions)” value in the data set on P. chrysogenum was “more resistant to MPA than A. nidulans”. In addition, in [8], the “growth on minimal media with MPA” value is listed as “resistant”. The “increase of IMP concentrations in the presence of MPA” value in data set [11] is 10-35 fold.

Regarding `NC(=O)c1ccc[n+]([C@@H]2O[C@H](COP(=O)([O-])OP(=O)(O)OC[C@H]3O[C@@H](n4cnc5c(N)ncnc54)[C@H](O)[C@@H]3O)[C@@H](O)[C@H]2O)c1` [NAD^+, nicotinamide adenine dinucleotide], the Km in [2] (read-out: KM (NAD^+), PbIMPDH-B) stood at 790 ± 140 µM.

Consider “AnImdA (IMPDH from Aspergillus nidulans) (Aspergillus nidulans FGSC A4)”, for which, in data set [12] (other: AnImdA), the Km was determined as 170 ± 70 µM and the kcat/Km was 4,400 ± 100 M^−1s^−1.

Consider “PcIMPDH-A (IMPDH-A from Penicillium chrysogenum) (Penicillium rubens Wisconsin 54-1255)”, for which, in data set [12] (other: PcIMPDH-A), the Km stood at 290 ± 60 µM and the kcat/Km is 2900 ± 300 M⁻¹ s⁻¹.

For the compound “PcIMPDH-B (IMPDH-B from P. chrysogenum) (Penicillium rubens Wisconsin 54-1255)”, in [12] (other: PcIMPDH-B), the Km amounted to 640 ± 130 µM and the kcat/Km was determined as 11 ± 6 M⁻¹ s⁻¹.

The values above are taken from PMC4636733 (The Biochemical journal, 2012).
